# Experimental data from different studies.
# Lines come from different studies, so protocols differ.
# Target: Serine/threonine-protein kinase Nek5 (NEK5, Homo sapiens, UniProt Q6P3R8)
# One construct used (Q6P3R8 1-708): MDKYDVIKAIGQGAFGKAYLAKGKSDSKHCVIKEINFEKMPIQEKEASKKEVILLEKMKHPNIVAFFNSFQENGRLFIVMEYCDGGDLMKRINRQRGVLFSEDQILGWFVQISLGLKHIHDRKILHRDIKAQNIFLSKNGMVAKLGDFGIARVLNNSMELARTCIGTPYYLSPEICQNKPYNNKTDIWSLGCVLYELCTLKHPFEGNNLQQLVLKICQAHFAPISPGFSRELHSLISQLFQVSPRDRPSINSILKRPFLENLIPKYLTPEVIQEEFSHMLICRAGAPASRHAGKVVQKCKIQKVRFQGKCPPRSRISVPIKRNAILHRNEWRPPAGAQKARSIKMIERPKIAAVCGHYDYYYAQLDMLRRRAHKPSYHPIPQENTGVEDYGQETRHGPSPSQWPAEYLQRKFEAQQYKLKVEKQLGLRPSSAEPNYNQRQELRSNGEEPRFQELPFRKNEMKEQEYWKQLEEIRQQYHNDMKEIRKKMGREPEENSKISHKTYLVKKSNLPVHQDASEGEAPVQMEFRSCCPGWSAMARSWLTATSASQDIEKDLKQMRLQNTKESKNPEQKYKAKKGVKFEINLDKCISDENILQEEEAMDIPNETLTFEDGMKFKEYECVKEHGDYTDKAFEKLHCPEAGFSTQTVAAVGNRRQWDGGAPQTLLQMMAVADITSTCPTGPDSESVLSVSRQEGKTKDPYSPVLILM
Compound,observed,technique,concentration,remaining binding
N[C@H]1CCN(c2nccc(-c3cnn4ncccc34)n2)C1,binding,,1 µM,87%
C[C@H](NC(=O)c1cnc2n1[C@](C)(Cc1ccc(C#N)cc1)C(=O)N2c1cc(Cl)c(F)c(Cl)c1)C(=O)NC1(c2ccccn2)CC1,cell-free assay,competition with immobilised ligand,1 µM,100%
Nc1ncc2c(n1)-c1c([nH]c3ccc(C#CC4CC4)cc13)CCCC2,binding,competition with immobilised ligand,1 µM,100%
c1ccc(N2CCN(Cc3nc4ccccc4[nH]3)CC2)nc1,binding,competition with immobilised ligand,1 µM,100%
F[C@@H]1CCN(c2nccc(-c3cnn4ncccc34)n2)C1,binding,,1 µM,100%
FC(F)(F)Oc1cccc(-c2cnc3ccc(-c4ccncc4)nn23)c1,cell-free assay,competition with immobilised ligand,5 µM,74%
Cc1noc([C@H]2C[C@@H](c3ccc(C(F)(F)F)cc3)CN(C(=O)N3CCS(=O)(=O)C3)C2)n1,cell-free assay,competition with immobilised ligand,1 µM,100%
O=C(c1ccc(Nc2ncc(Cl)c(-c3ccc(Cl)s3)n2)cc1)N1CCC(N2CCCC2)CC1,binding,competition with immobilised ligand,1 µM,0%
CN(CCCC(F)(F)F)c1nccc(-c2cnn3ncccc23)n1,binding,,1 µM,100%
FC(F)(F)c1ccc2c(c1)nc(-c1cccnc1)n2C1CC1,cell-free assay,competition with immobilised ligand,1 µM,100%
COc1cnc(Nc2cccc(S(N)(=O)=O)c2)nc1N1CCN(c2ccccc2)C(=O)C1,binding,competition with immobilised ligand,1 µM,88%
CN(c1nccc(-c2cnn3ncccc23)n1)C1CC1,binding,,1 µM,100%
O=C(c1ccc(Nc2ncc(Cl)c(-c3cc4ccccc4s3)n2)cc1)N1CCC(N2CCCC2)CC1,binding,competition with immobilised ligand,1 µM,0%
C[C@@H](c1cccc(C#N)c1)n1cc(Cl)cc(C(N)=O)c1=N,cell-free assay,competition with immobilised ligand,1 µM,100%
CN(C)c1ncc(F)c(-c2cnn3ncccc23)n1,binding,,1 µM,88%
O=C(NCC1CCOCC1)c1n[nH]cc1NC(=O)c1c(F)cccc1F,binding,competition with immobilised ligand,1 µM,100%
C=CC(=O)N1CCC(C(=O)NCC(=O)N2CCN(c3nc(-c4cnc(N)nc4C(F)F)nc(N4CCOCC4)n3)CC2)CC1,binding,competition with immobilised ligand,1 µM,100%
O=C(NCCCN1CCOCC1)c1ccc(Nc2ncc(Cl)c(-c3ccc(Cl)s3)n2)cc1,binding,competition with immobilised ligand,1 µM,0%
C[C@H]1CCN(c2nccc(-c3cnn4ncccc34)n2)C1,binding,,1 µM,90%
CC(=O)N1CCC(c2ccc(C(=O)NC(=N)N)cc2C(F)(F)F)CC1,cell-free assay,competition with immobilised ligand,1 µM,100%
C[C@@H](c1ccc(-n2cnc3c(N)ncnc32)cc1)N1CCc2nn(C)c(Cc3ccccc3)c2C1=O,binding,competition with immobilised ligand,0.1 µM,92%
